Consider 5 molecules from ChEMBL document CHEMBL4732053, “Design, synthesis and structure-activity relationship study of novel urea compounds as FGFR1 inhibitors to treat metastatic triple-negative breast cancer” (Eur J Med Chem, 2021).

Structures are written as SMILES. Active and inactive are the calls of the source. The rule behind the calls is not given here.

Data set [1] has as its system MDA-MB-231. Nature of the data set: Induction of apoptosis in human MDA-MB-231 cells assessed as caspase-3 cleavage. It is filed as functional, cell-based. In a few lines: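 MDA-MB-231 cells treated 48 h, lysed on ice in RIPA buffer with protease and phosphatase inhibitors, then centrifuged. Equal protein loads were run on SDS-PAGE and transferred to PVDF. Blots were probed for cleaved caspase-3 and total caspase-3 (1:1000), with β-tubulin (1:2000) as loading control. Detection used HRP chemiluminescence with goat anti-rabbit secondary, and bands were quantified by densitometry.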

Data set [2] has as its system MDA-MB-231. Nature of the data set: Induction of apoptosis in human MDA-MB-231 cells incubated for 48 hrs. The format is functional, cell-based.
For data set [3], the system named is MDA-MB-231. Description: Effect on cell cycle in human MDA-MB-231 cells at 0 to 5 uM. It is filed as functional, cell-based. As to conditions: dose 0-5 µM.
The test system of data set [4] is MDA-MB-231. Nature of the data set: Induction of apoptosis in human MDA-MB-231 cells assessed as fold increase in apoptotic index at 5 uM relative to control. The format is functional.
The test system of data set [5] is MDA-MB-231. Description: Induction of apoptosis in human MDA-MB-231 cells at 1 uM incubated for 48 hrs. The format is functional, cell-based.
The test system of data set [6] is MDA-MB-231. Nature of the data set: Cytotoxicity against human MDA-MB-231 cells assessed as reduction in cell viability incubated for 48 hrs by MTT assay. It is filed as functional, cell-based. The settings on record: MDA-MB-231, 48 h. In a few lines: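 MTT assay in MDA-MB-231 cells grown in DMEM with 10% heat-inactivated FBS at 37 °C and 5% CO2. Cells were seeded at 8000 per well, left 24 h, then exposed for 48 h to 0–25 μM in DMEM with 2% FBS (final DMSO 0.1%). MTT (0.5 mg/mL) was added for 2 h, formazan was dissolved in DMSO and read at 570 nm. Runs were in triplicate and IC50 was derived from the curves.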

Data set [7] can be described thus: Metabolic stability in Sprague-Dawley rat liver microsomes assessed as parent compound remaining in presence of NADPH measured up to 60 mins by LC-MS/MS analysis. The format is ADME, Microsome. As to conditions: 1 h. In a few lines: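 Pooled male Sprague-Dawley rat liver microsomes (6.2% mixture in potassium phosphate buffer) were used with an NADPH regenerating system. Compound, diluted to 5 μM before mixing, was prewarmed 10 min at 37 °C, then incubated with microsomes at 37 °C with shaking. Samples taken at 0, 5, 15, 30 and 60 min were quenched in ice-cold acetonitrile and centrifuged. Analysis was by LC-MS/MS, giving % remaining versus T0 from peak area ratios. Three independent experiments in triplicate.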
(Liver microsomes are vesicles of endoplasmic reticulum, rich in cytochrome P450 enzymes.)

Data set [8] deals with Fibroblast growth factor receptor 1 (Homo sapiens) (UniProt P11362). Nature of the data set: Inhibition of FGFR1 phosphorylation in human […] cells at 3 to 6 uM incubated for 48 hrs in presence of bFGF by immunoblotting analysis. It is filed as cell-based. The settings on record: MDA-MB-231, dose 3-6 µM. In a few lines:
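MDA-MB-231 cells treated 48 h with or without bFGF, lysed in RIPA buffer with protease and phosphatase inhibitors. Equal protein loads were run on SDS-PAGE and transferred to PVDF. Blots were probed with anti-pFGFR1 (1:1000), using β-tubulin (1:2000) as loading control. Bands were detected by HRP chemiluminescence and quantified by densitometry; n = 3.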
(Immunoblotting shows a protein as a band on a membrane.)

Data set [9] deals with DAT (sodium-dependent dopamine transporter) (Homo sapiens, UniProt Q01959). Nature of the data set: Inhibition of DAT (unknown origin) at 10 uM relative to control. The procedure, abridged:
(§1)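 Primary radioligand-binding screen by the NIMH Psychoactive Drug Screening Program. Each compound was tested at a final concentration of 10 μM in triplicate or quadruplicate, and % inhibition was recorded. Data are mean ± SEM of four independent experiments. Compounds reaching at least 50% antagonist activity went on to secondary dose-response assays.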

In data set [10] the target is Sodium-dependent dopamine transporter (Homo sapiens, UniProt Q01959). Nature of the data set: Inhibition of DAT (unknown origin).
Chain of Sodium-dependent dopamine transporter (Q01959 whole entry): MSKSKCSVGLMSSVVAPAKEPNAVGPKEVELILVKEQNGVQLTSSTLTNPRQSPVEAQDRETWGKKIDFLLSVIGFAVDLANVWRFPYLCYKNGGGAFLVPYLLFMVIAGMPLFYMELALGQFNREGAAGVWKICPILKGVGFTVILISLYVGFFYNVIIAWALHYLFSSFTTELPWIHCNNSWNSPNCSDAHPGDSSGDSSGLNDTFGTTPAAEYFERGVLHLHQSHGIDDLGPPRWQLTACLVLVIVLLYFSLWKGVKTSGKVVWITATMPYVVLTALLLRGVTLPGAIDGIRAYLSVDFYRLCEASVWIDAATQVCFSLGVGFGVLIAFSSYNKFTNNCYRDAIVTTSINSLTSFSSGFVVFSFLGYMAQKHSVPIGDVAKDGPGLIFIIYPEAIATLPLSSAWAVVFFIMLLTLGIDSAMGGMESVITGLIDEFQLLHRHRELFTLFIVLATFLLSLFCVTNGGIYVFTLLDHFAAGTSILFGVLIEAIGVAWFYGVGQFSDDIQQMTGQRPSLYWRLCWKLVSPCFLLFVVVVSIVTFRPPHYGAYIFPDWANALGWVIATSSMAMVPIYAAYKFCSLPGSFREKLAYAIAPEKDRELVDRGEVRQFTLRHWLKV
Data set [11] has as its target D(2) dopamine receptor (Homo sapiens, UniProt P14416). Nature of the data set: Binding affinity to dopamine D2 receptor (unknown origin) at 10 uM. In a few lines: as §1
In data set [12] the target is D(1A) dopamine receptor (Homo sapiens, UniProt P21728). Nature of the data set: Binding affinity to dopamine D1 receptor (unknown origin) at 10 uM. In a few lines:
as §1

The target of data set [13] is T1, D(4) dopamine receptor (Homo sapiens, UniProt P21917).
T1 sequence (P21917 whole entry): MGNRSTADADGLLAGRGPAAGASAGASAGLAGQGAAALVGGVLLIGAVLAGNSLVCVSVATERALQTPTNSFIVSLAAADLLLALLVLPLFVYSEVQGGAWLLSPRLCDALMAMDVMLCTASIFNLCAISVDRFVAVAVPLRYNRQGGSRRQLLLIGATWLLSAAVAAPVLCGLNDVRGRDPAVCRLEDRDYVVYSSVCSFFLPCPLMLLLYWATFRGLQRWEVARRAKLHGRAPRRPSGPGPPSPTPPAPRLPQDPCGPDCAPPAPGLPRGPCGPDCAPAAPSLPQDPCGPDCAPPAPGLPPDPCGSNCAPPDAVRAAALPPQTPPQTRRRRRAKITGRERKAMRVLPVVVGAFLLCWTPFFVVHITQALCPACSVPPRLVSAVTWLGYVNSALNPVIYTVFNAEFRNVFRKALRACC
Description: Binding affinity to dopamine D4 receptor (unknown origin) at 10 uM. The procedure, abridged: as §1

In data set [14] the target is D(3) dopamine receptor (Homo sapiens, UniProt P35462). Description: Binding affinity to dopamine D3 receptor (unknown origin) at 10 uM. It is filed as ADME. The procedure, abridged: as §1
Chain of D(3) dopamine receptor (P35462 whole entry): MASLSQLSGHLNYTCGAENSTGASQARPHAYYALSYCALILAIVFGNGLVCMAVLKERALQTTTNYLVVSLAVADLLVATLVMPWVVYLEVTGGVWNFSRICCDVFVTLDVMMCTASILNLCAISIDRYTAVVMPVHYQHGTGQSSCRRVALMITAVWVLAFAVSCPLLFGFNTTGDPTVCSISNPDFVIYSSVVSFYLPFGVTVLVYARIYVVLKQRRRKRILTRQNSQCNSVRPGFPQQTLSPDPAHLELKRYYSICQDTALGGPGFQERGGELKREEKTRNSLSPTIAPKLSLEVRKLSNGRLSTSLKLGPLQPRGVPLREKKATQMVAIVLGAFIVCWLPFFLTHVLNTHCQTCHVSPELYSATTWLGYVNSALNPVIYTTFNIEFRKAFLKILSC
The target of data set [15] is D(1B) dopamine receptor (Homo sapiens, UniProt P21918). Nature of the data set: Binding affinity to dopamine D5 receptor (unknown origin) at 10 uM. The procedure, abridged:
as §1

Data set [16] can be described thus: Drug uptake in C57 mouse brain at 10 mg/kg, ip measured after 1 hrs by LC-MS/MS analysis. It is filed as ADME, organism-based. The settings on record: in vivo. In a few lines:
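Eight-week-old male and female C57 mice (~20 g) received a single 10 mg/kg i.p. dose in ethanol 2.5%, DMSO 2.5%, Tween 80 5%, PEG 400 25% and PBS 65%. Brains were taken after cardiac perfusion at 0–48 h. Tissue was homogenized in PBS (1:3 w/v), extracted with acetonitrile containing internal standard, and quantified by LC-MS/MS against matrix-matched calibration curves. n = 2–4.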

Data set [17] concerns the target Histamine H1 receptor (Homo sapiens, UniProt P35367). Nature of the data set: Inhibition of H1R (unknown origin).

Chain of DAT (sodium-dependent dopamine transporter) (Q01959 whole entry): as the sequence (Q01959 whole entry) above
Chain of D(1B) dopamine receptor (P21918 whole entry): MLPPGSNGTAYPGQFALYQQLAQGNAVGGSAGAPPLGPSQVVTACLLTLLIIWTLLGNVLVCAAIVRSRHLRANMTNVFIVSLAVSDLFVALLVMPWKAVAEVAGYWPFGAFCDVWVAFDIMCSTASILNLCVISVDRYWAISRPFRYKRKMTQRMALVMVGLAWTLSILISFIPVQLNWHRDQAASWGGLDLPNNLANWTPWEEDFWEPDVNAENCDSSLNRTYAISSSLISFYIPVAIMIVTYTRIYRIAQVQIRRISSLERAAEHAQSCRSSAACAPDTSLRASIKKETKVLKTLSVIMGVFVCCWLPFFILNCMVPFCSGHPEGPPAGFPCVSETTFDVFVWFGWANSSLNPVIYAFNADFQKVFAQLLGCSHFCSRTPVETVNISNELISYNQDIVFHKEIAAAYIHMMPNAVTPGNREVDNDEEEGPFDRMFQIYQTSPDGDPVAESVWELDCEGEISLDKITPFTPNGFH
Chain of Fibroblast growth factor receptor 1 (Homo sapiens) (P11362 22-822 limits assumed): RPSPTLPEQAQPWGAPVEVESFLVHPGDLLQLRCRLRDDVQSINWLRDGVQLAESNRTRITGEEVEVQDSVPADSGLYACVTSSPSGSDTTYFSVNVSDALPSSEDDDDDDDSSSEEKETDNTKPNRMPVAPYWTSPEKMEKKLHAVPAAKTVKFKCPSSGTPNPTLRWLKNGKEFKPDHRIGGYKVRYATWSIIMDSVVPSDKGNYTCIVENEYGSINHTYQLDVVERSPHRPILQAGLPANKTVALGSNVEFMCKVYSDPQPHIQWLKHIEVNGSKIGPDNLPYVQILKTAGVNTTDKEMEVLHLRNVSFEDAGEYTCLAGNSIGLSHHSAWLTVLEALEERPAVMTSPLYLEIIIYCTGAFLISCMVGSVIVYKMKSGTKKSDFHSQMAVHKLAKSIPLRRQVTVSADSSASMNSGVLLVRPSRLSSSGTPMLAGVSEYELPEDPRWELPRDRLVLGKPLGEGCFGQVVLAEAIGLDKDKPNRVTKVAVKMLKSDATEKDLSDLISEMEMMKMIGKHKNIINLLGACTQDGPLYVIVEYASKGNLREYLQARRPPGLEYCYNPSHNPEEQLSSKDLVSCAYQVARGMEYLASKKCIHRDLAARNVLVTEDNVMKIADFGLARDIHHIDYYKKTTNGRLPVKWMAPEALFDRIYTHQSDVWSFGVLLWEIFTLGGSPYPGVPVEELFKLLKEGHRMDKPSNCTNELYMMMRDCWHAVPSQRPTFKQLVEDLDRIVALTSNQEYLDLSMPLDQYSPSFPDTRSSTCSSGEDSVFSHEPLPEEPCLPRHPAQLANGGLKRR
Chain of D(1A) dopamine receptor (P21728 whole entry): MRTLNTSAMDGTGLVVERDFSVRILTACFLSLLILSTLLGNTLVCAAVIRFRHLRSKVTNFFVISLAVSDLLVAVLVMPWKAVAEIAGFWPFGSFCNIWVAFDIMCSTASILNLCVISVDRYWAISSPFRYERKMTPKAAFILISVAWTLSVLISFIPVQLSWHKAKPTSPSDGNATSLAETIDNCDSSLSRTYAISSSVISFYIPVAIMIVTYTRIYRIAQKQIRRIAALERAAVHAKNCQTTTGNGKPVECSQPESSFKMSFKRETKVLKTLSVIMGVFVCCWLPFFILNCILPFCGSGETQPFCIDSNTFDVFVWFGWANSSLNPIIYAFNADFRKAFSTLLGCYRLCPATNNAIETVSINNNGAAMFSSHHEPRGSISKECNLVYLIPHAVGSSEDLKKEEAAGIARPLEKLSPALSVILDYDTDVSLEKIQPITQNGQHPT
Chain of Histamine H1 receptor (P35367 whole entry): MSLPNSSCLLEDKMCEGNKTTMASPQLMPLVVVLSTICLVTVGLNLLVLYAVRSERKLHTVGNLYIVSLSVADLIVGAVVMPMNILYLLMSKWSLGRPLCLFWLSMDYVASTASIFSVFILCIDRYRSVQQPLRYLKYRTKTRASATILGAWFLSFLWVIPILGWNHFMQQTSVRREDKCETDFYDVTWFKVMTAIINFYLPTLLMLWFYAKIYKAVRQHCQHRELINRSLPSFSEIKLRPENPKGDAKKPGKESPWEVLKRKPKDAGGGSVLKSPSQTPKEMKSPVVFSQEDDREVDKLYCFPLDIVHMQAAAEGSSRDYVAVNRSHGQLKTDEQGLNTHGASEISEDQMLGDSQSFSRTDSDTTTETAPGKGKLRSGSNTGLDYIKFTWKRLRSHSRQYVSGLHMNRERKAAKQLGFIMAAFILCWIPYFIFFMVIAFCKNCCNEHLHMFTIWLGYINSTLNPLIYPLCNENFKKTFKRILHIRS
Chain of D(2) dopamine receptor (P14416 whole entry): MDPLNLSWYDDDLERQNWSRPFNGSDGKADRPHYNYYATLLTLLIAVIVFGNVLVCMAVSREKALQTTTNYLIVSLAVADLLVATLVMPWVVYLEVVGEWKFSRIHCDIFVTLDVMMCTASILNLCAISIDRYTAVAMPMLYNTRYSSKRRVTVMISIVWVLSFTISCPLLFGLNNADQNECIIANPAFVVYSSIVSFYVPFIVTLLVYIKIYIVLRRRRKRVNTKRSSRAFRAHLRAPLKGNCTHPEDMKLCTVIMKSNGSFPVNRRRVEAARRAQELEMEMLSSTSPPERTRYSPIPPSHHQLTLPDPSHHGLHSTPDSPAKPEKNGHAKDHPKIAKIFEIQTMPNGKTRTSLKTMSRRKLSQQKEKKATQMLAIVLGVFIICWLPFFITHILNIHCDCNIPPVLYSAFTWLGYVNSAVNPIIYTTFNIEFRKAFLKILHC

For the molecule `O=C(NCCCCC(c1ccc(F)cc1)c1ccc(F)cc1)Nc1ccc([N+](=O)[O-])c(C(F)(F)F)c1`, the result in data set [1] and in data set [5] was Active. For the same molecule, the Activity entry in data set [2] is “Dose-dependent effect”. Further, in data set [3], the result was inactive. In data set [4], the “fold change (FC)” value was found to be 10.6. Besides, in [6], the IC50 (usually the concentration at which inhibition is half-maximal) amounted to 4.55 µM. Also, in [7], the Stabilty entry is “Stable”. The inhibition (usually the percentage by which the read-out fell short of the control) in data set [8] was “Active”.
For `O=C(NCCCCC(c1ccc(F)cc1)c1ccc(F)cc1)Nc1ccc(Cl)c(C(F)(F)F)c1`, the IC50 in data set [6] is 3.15 µM. Moreover, the Stabilty result in [7] is given as “Stable”. The same molecule gave an inhibition at 10 µM in [9] of 90%. Moreover, the Ki (commonly a dissociation constant, usually derived from enzyme kinetics or from competition with a known ligand) in data set [10] was determined as 0.0065 µM.
Consider `O=C(NCCCCC(c1ccc(F)cc1)c1ccc(F)cc1)Nc1ccc(Cl)cc1`, for which, in data set [6], the IC50 is 7.68 µM. In addition, the Activity result in data set [11], in [12], in [13], in [14] and in [15] was “Not Active” in each case. In data set [9], this molecule returned an inhibition at 10 µM of 82%. The affinity in data set [10] corresponds to a Ki of 0.015 µM. The Drug uptake entry in data set [16] is reported as “Active”. The “inhibition (INH)” value in [17] is listed as “Active”.
As for `Cc1ccc(C(CCCCNC(=O)Nc2ccc(Cl)cc2)c2ccc(C)cc2)cc1`, in data set [6], the IC50 is 17.9 µM. Moreover, testing at 10 µM in data set [9] gave an inhibition of 59%. This molecule displayed a Ki in data set [10] of 0.535 µM.
On the same counts, the results for `O=C(NCCCCN(c1ccc(F)cc1)c1ccc(F)cc1)Nc1ccc(Cl)c(C(F)(F)F)c1` are 5.04 µM, 85% and 0.043 µM.
